Experimental data pooled from the literature.
Lines come from different studies, so protocols differ.
Target: Fibroblast growth factor receptor 4 (FGFR4, Homo sapiens, UniProt P22455)

SMILES	test	conditions	remaining binding [%]
O=C(NCCCN1CCOCC1)c1ccc(Nc2nccc(-c3cc4ccccc4s3)n2)cc1	binding, competition with immobilised ligand	1 µM	91
C[C@H](c1ccc(F)cc1)N(Cc1cccc(C(=O)O)c1)C(=O)c1cnc2ccccc2c1	cell-free assay, competition with immobilised ligand	1 µM	91
C[C@H]1CCN(c2nccc(-c3cnn4ncccc34)n2)C1	binding	1 µM	76
COc1cnc(Nc2cccc(S(N)(=O)=O)c2)nc1N1CCN(c2ccccc2)CC1	binding, competition with immobilised ligand	1 µM	98
c1cncc(-c2cccc(Nc3nccc(NC4CCCCC4)n3)c2)c1	binding, competition with immobilised ligand	10 µM	94
CN(C)c1ncc(F)c(-c2cnn3ncccc23)n1	binding	1 µM	100
C[C@@H](c1ccc(-n2cnc3c(N)ncnc32)cc1)N1CCc2nn(C)c(Cc3ccccc3)c2C1=O	binding, competition with immobilised ligand	0.1 µM	97
O=C(NS(=O)(=O)c1ccc(NCC2CCOCC2)c([N+](=O)[O-])c1)c1ccc(N2CCN(Cc3ccc(C(F)(F)F)cc3-c3ccc(Cl)cc3)CC2)cc1Oc1cnc2[nH]ccc2c1	cell-free assay, competition with immobilised ligand	1 µM	96
CC1CCCN1c1nccc(-c2cnn3ncccc23)n1 (stereo not shown)	binding	1 µM	100
CN(c1ccnc(CNc2nc(Nc3ccc4c(c3)CC(=O)N4)ncc2C(F)(F)F)n1)S(C)(=O)=O	cell-free assay, competition with immobilised ligand	1 µM	83
Cc1cnn2ncc(-c3ccnc(N(C)C)n3)c2c1	binding	1 µM	97
O=C(c1ccc(Nc2nccc(-c3cc4ccccc4s3)n2)cc1)N1CCC(N2CCCC2)CC1	binding, competition with immobilised ligand	1 µM	99
O=C(NCC1CCOCC1)c1n[nH]cc1NC(=O)c1c(F)cccc1F	binding, competition with immobilised ligand	1 µM	100
CCc1ccccc1C(=O)Nc1n[nH]c2c(C)c(F)c(C3C(C#N)=C(C)N(C)C(C)=C3C#N)cc12	cell-free assay, competition with immobilised ligand	1 µM	100
F[C@@H]1CCN(c2nccc(-c3cnn4ncccc34)n2)C1	binding	1 µM	100
COc1ncc2cc3ccccc3nc2c1C#N	cell-free assay, competition with immobilised ligand	5 µM	88
O=C(c1ccc(Nc2ncc(Cl)c(-c3ccc(Cl)s3)n2)cc1)N1CCC(N2CCCC2)CC1	binding, competition with immobilised ligand	1 µM	60
CNC(=O)[C@@H]1CC[C@@H](n2c(-c3ccc4cnccc4c3)nc3ccc(C(=O)NCc4cccc(C(N)=O)c4)cc32)C1	binding, competition with immobilised ligand	1 µM	100
c1cnn2ncc(-c3ccnc(N4CCC45COC5)n3)c2c1	binding	1 µM	91
CS(=O)(=O)NCC[C@H](NC(=O)c1cncc2c1cnn2-c1ccc(F)cc1)c1ccnc(S(C)(=O)=O)c1	cell-free assay, competition with immobilised ligand	1 µM	100
N[C@H]1CCN(c2nccc(-c3cnn4ncccc34)n2)C1	binding	1 µM	100
N#CC1(c2ccccn2)CCN(Cc2cc(C(=O)N3CCCC3)c(=O)n3ccccc23)CC1	cell-free assay, competition with immobilised ligand	1 µM	90
